pIC50: −log10 of the molar value.
Columns and labels:
[1] = Inhibitory activity against human aminopeptidase P
[2] = target: Dipeptidyl peptidase 4 (Homo sapiens, UniProt P27487); assay: Inhibitory activity against human recombinant Dipeptidylpeptidase IV
How it was run: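 Human recombinant enzyme run in a fluorometric assay with Gly-Pro-AMC as substrate. Cleavage releases fluorescent 7-amino-4-methylcoumarin, which is read to give IC50 values.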

[3] = target: Dipeptidyl peptidase 2 (Homo sapiens, UniProt Q9UHL4); assay: Inhibitory activity against human quiescent cell proline dipeptidase
[4] = target: T1, Prolyl endopeptidase (Homo sapiens, UniProt P48147); assay: Inhibitory activity against human prolyl endopeptidase
T1 sequence (P48147 whole entry): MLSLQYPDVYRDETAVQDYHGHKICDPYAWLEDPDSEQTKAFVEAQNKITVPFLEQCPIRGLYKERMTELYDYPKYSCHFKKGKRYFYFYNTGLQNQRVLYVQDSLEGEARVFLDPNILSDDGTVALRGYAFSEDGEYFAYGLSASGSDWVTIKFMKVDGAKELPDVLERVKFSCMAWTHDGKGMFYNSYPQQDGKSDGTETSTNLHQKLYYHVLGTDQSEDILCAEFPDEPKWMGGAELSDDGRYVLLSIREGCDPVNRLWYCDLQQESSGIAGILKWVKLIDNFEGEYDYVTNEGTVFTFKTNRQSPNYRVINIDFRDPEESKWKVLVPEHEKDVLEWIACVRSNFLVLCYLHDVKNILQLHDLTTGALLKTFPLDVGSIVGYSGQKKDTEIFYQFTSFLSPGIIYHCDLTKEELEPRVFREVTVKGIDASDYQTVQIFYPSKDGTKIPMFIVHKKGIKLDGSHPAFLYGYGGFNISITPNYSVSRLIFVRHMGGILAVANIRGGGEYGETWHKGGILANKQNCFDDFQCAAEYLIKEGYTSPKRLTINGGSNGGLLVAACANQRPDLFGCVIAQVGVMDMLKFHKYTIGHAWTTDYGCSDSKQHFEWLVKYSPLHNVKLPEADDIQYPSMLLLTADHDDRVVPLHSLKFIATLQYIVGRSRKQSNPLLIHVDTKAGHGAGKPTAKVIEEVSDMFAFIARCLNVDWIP

[5] = target: T1, Prolyl endopeptidase; assay: Inhibitory activity against human prolylendopeptidase

Sequence of Dipeptidyl peptidase 4 (P27487 whole entry): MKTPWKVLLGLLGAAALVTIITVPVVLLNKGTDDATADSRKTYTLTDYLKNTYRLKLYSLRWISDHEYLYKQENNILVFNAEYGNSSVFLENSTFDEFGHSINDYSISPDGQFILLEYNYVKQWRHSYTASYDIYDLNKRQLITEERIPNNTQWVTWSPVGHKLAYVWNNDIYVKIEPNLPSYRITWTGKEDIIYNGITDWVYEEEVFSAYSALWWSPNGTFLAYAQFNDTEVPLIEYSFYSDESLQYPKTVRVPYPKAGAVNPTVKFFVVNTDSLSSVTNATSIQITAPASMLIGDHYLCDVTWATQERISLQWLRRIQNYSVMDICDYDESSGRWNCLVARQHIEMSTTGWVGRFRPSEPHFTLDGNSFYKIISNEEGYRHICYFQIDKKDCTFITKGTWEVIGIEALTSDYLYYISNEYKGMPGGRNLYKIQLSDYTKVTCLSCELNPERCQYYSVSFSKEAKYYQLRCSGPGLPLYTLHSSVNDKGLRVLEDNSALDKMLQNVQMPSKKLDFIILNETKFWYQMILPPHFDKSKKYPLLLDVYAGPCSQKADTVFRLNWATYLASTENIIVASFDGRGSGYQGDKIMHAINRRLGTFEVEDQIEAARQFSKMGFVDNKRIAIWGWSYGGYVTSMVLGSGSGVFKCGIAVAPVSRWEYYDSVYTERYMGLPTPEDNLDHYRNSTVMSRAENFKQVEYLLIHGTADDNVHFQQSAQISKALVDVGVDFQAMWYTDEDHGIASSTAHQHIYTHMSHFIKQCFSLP

Row | SMILES | pIC50 [1] | pIC50 [2] | pIC50 [3] | pIC50 [4] | pIC50 [5]
1 | N[C@H](C(=O)N1CCCC1)[C@H]1CC[C@@H](O)C1 | < 4.00 | 5.34 | 4.30 | < 4.00 | –
2 | CS(=O)(=O)NCCS(=O)(=O)N[C@@H]1CC[C@@H]([C@H](N)C(=O)N2CCCC2)C1 | < 4.00 | 7.15 | 4.68 | < 4.00 | –
3 | N[C@H](C(=O)N1CCSC1)[C@H]1CC[C@H](NC(=O)Nc2cccc3ccccc23)C1 | < 4.00 | 7.37 | 7.59 | – | 5.68
4 | CS(=O)(=O)NCCS(=O)(=O)N[C@H]1CC[C@H]([C@H](N)C(=O)N2CCCC2)C1 | < 4.00 | 7.02 | 5.70 | – | < 4.00

More lines, now with the values ahead:

Row | pIC50 [1] | pIC50 [2] | pIC50 [3] | pIC50 [4] | pIC50 [5] | SMILES
5 | < 4.00 | 6.48 | 6.96 | – | < 4.00 | N[C@H](C(=O)N1CCCC1)[C@H]1CCC[C@H](OC(=O)Nc2ccc(I)cc2)C1
6 | < 4.00 | 6.08 | 4.34 | – | < 4.00 | N[C@H](C(=O)N1CCCC1)[C@H]1CC[C@H](O)C1
7 | < 4.00 | 6.32 | 6.11 | – | < 4.00 | COc1ccc(NC(=O)O[C@H]2CCC[C@H]([C@H](N)C(=O)N3CCCC3)C2)cc1
8 | < 4.00 | 6.38 | 5.40 | – | < 4.00 | CS(=O)(=O)c1ccc(S(=O)(=O)N[C@H]2CC[C@@H]([C@H](N)C(=O)N3CCCC3)C2)cc1
9 | < 4.00 | 6.68 | 7.12 | – | < 4.00 | N[C@H](C(=O)N1CCSC1)[C@H]1CC[C@@H](OC(=O)Nc2cccc(F)c2)C1

Reference: ChEMBL document CHEMBL1148427, “Diastereoselective synthesis and configuration-dependent activity of (3-substituted-cycloalkyl)glycine pyrrolidides and thiazolidides as dipeptidyl peptidase IV inhibitors” (Bioorg Med Chem Lett, 2004)
